Measurements collected from several papers.
Protocols differ between the studies behind these lines.
EGFR: Epidermal growth factor receptor (EGFR, Homo sapiens, UniProt P00533)

CC#CC(=O)N1CC[C@@H](n2cc(-c3ccc(Oc4c(F)cccc4F)cc3)c3c(N)n[nH]c(=O)c32)C1  Kd (EGFR; binding; competition with immobilised ligand): 270 nM
O=C(N/N=C/c1cccn1CCCN1CCCCC1)Nc1cc2c(Nc3ccc(F)c(Cl)c3)ncnc2cc1O[C@H]1CCOC1  IC50 (EGFR; enzyme activity; inhibitor): 0.8 nM
COc1cc2ncc(-c3ccccc3)nc2cc1OC  Kd (EGFR; binding): > 10000 nM
C=C(Cl)C(=O)Nc1cc(Nc2nc(Nc3cnn(C)c3)c3sccc3n2)c(OC)cc1N(C)CCN(C)C  IC50 (Epidermal growth factor receptor (EGFR, Homo sapiens, UniProt P00533, C797S/L858R/T790M); enzyme activity; inhibitor; ELISA): > 1000 nM
CCN(CC)C/C=N/NC(=O)Nc1cc2c(Nc3ccc(F)c(Cl)c3)ncnc2cc1O[C@H]1CCOC1  IC50 (EGFR; enzyme activity; inhibitor): 0.4 nM
COc1cc2ncnc(Nc3ccc(O)cc3)c2cc1OC  Kd (EGFR; binding): 26 nM
C=C(Cl)C(=O)Nc1cc(Nc2nc(N3CCc4sccc4C3)c3sccc3n2)c(OC)cc1N(C)CCN(C)C  IC50 (EGFR; enzyme activity; inhibitor; ELISA): 996 nM
C=CC(=O)Nc1cc(Nc2nccc(-c3cn(C4CC4)c4ccccc34)n2)c(OC)cc1N(C)CCN(C)C  IC50 (Epidermal growth factor receptor (EGFR, Homo sapiens, UniProt P00533, G719S); enzyme activity; inhibitor; TR-FRET): 82.8 nM
